Screening results: PubChem BioAssay, several laboratories
697 NFkB inh: inhibitors of the PMA/ionomycin-induced NF-kB reporter in 697 B cells | 697 B-cell NF-kB luciferase reporter, 16 h | inhibition, % at 4 µM | hit rate 0.33% among 330,000 | AID 435022; in the data active = inhibition above about 35%
UPR XBP1 act: activators of adaptive arm of unfolded protein response (XBP1). CHO-XBP1 luciferase reporter, IRE1-XBP1 UPR activation, luminescence; percent of tunicamycin response, DMSO as zero. hit rate 0.33% among 330,000. activation, % at 20 µM. AID 463104;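 active = versus positive control, 20 µM dose yields 30% or more activation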;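 note: 100% = tunicamycin at 10 µg/mL and 0% = DMSO only wells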
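Test system: CHO-XBP1 luciferase reporter cells | Buffer or medium: Serum-containing F12 medium, 10% FBS | Schedule: 6 h compound exposure at 37 °C, 5% CO2 | Detection: Steady-Glo luciferase glow luminescence, 10 min after reagent addition | Read-out basis: Activation, % of tunicamycin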
CHOP inhibitor: blocks CHOP induction under ER stress; AID 2732; hit rate 3.8% among 220,000; CHO-K1 CHOP-promoter luciferase, tunicamycin-induced, 15-18 h; inhibition, % at 10 µM;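 active = compounds that reduced the stress-induced luciferase reporter signal by more than about 70% of percent inhibition, limit read from the data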;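 note: 0% = tunicamycin plus vehicle and 100% = wells without tunicamycin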
Gli-Sufu antag: antagonists of Gli-Sufu signaling. inhibition, % at 5 µM. hit rate 0.74% among 340,000. Sufu-KO-LIGHT fibroblasts, Gli luciferase reporter luminescence;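 active = inhibition above about 55%, limit read from the data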;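 note: 0% = DMSO-treated cells and 100% = wells with medium but no cells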
UPR CHOP act: apoptotic UPR (CHOP) activation; CHO-CHOP luciferase reporter, luminescence; percent of tunicamycin response over DMSO baseline; activation, % at 10 µM; hit rate 0.34% among 330,000; AID 449763;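 active = at 10 µM dose, activation of 40% or more, normalized to positive control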;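 note: 100% = tunicamycin at 10 µg/mL and 0% = DMSO alone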
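System: CHO-CHOP luciferase reporter cell line; amount: 500 cells/well; buffer or medium: F12 medium containing 10% fetal bovine serum; incubation: 6 h compound exposure at 37 °C after overnight seeding; measured by: luciferase luminescence after 10 min with Steady-Glo reagent; evaluation: % reporter activation, DMSO baseline versus tunicamycin full activation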
Jurkat NFkB inh: lowers PMA/ionomycin-induced NF-kB signal in Jurkat cells | PMA/ionomycin-induced NF-kB luciferase reporter, luminescence | inhibition, % at 4 µM | hit rate 0.53% among 330,000 | AID 435003; in the data active = inhibition above about 50%
Active calls of the source: *; · = not tested or not shown. In the library only some 3.9% were active in any assay of this set; here they are far more common.

SMILES | 697 NFkB inh | UPR XBP1 act | CHOP inhibitor | Gli-Sufu antag | UPR CHOP act | Jurkat NFkB inh
CCOc1ccc(NC(=O)c2sc(NC(C)=O)c(C(=O)OC)c2C)cc1 | -5 | 7 | 73* | -6 | -1 | -17
Oc1ccc(Br)cc1-c1nc2cnccn2c1NC1CCCC1 | -3 | -1 | · | -2 | -2 | 14
COC(=O)C(Cc1ccc(O)cc1)NC(=O)NC12CC3CC(CC(C3)C1)C2 (centres undefined) | -5 | -4 | · | 9 | 1 | 9
COc1ccc(/C=C(\C#N)C(=O)NCc2ccccc2)cc1 | 24 | -2 | · | 8 | 3 | 7
CCCCC(=O)Nc1nn(C)c2nc3c(C)cccc3cc12 | 15 | -2 | 76* | 11 | 0 | 4
COc1ccc(-n2c(Cc3cccn3C)nnc2SCC(=O)Nc2ccccc2)cc1 | 3 | 0 | -1 | -3 | -2 | 8
CC(C)(C)c1csc(NC(=O)Nc2ccccc2)n1 | -118 | 4 | 76* | -74 | 6 | -81
O=C(COc1cccc(Br)c1)N/N=C1\CCCc2ccccc21 | -8 | -1 | 75* | 3 | 1 | -3
O=C(c1ccco1)N1CCN(C(=S)Nc2ccc(F)c(Cl)c2)CC1 | 12 | -10 | · | 3 | 1 | 3
CCOC(=O)C1=C(N)N2C(=O)C(C)SC2=C(C(=O)OC)C1c1ccccc1OC (centres undefined) | 1 | -3 | 82* | 7 | 8 | 1
CC(C)(C)c1ccc(COC(=O)Nc2ccc(F)cc2)cc1 | 3 | -2 | 77* | -7 | 1 | -14
CCOC(=O)c1sc(=NC(=O)c2cccc(Br)c2)n(C)c1C | -84 | 3 | · | -20 | 16 | -111
Cc1ccc(NC(=O)c2cc(S(=O)(=O)N3CCCCC3)ccc2N2CCOCC2)cc1S(=O)(=O)N(C)C | · | · | · | -1 | · | ·
O=S(=O)(c1ccc(Cl)c(C(F)(F)F)c1)N1CCN(c2ccccn2)CC1 | 3 | -3 | 72* | -6 | -1 | 2
C/C(CCc1oc2ccccc2c1-c1ccc(C)o1)=N/O | 1 | -3 | 41 | -8 | -1 | 2
Cc1cccc(NC(=O)CN2C(=O)N/C(=C/c3ccc(C)s3)C2=O)c1 | -17 | 2 | 92* | -11 | 4 | -1
Cc1ccc(OCC(=O)N/N=C/c2cccc3cccnc23)cc1 | -4 | -4 | · | 9 | -1 | -1
CC(=O)Nc1ccc(NC(=O)C(C)OC(=O)c2c(NC(C)=O)sc(C)c2C)cc1 (centres undefined) | 6 | 1 | · | 4 | 0 | -19
CCCS(=O)(=O)N1CCN(Cc2ccccc2C(F)(F)F)CC1 | -12 | 0 | 23 | 1 | -1 | -12
Cc1ccccc1N1CCN(CCC(=O)Nc2ccc(F)cc2)CC1 | 14 | -5 | · | 25 | 1 | 11
Cc1ccc(C)c(-n2nnnc2SCC(=O)NCCC2=CCCCC2)c1 | 8 | -3 | 86* | 4 | 0 | 7
Cc1ccc(S(=O)(=O)NC(=O)Nc2ccc(C)cc2C)cc1 | -3 | -4 | · | 6 | -3 | -30
CCC(C)C(NC(=O)C1CCC(C)CC1)C(=O)Nc1cc(OC)ccc1OC (centres undefined) | 4 | -2 | 82* | 1 | 0 | 10
COC(=O)[C@@H](CC(C)C)N(Cc1ccccc1)S(=O)(=O)N(Cc1ccccc1)[C@@H](CC(C)C)C(=O)OC | 3 | -1 | · | 18 | 9 | -21
COc1ccc(-n2nnnc2SCC(=O)NC2CCS(=O)(=O)C2)cc1 (centres undefined) | 11 | 6 | · | -2 | 2 | 4
SMILES | 697 NFkB inh | UPR XBP1 act | CHOP inhibitor | Gli-Sufu antag | UPR CHOP act | Jurkat NFkB inh
CCOC(=O)c1c(CSC(=N)N)n(-c2ccc(Br)cc2)c2cc(Br)c(OC(C)=O)cc12 | · | · | 110* | 10 | · | ·
CC(=O)Nc1sc2c(c1C#N)CCCC2 | 8 | 5 | 20 | -4 | 1 | -17
Cc1ccc(NS(=O)(=O)c2ccc3c(c2)n(C)c(=O)n3C)c(C)c1 | -2 | 0 | · | -2 | 3 | 7
COc1cc(/C=C/C(=O)OCC(=O)NCCC2=CCCCC2)ccc1O | -1 | 1 | 14 | -14 | -3 | 1
N#Cc1c(N)n(CCCN2CCOCC2)c2nc3ccccc3nc12 | 2 | -2 | · | -1 | -2 | -9
Cc1ccccc1Cn1cc(NC(=O)c2cc(-c3cccs3)on2)cn1 | -1 | 2 | 42 | 1 | 13 | -10
CCCCN(C(=O)C(C)(C)Oc1ccc(Cl)cc1)c1c(N)n(CCC)c(=O)[nH]c1=O | 15 | 0 | · | 0 | -1 | 8
N#CC1=C(N)C(C#N)(C#N)[C@H](c2ccoc2)[C@H]2CN(Cc3ccccc3)CC=C12 | 15 | 37* | · | 26 | 0 | 16
O=C1Nc2ccc(Br)cc2/C1=C/C1CC=CCC1 (centres undefined) | -5 | -2 | 95* | -13 | 2 | 0
CCOc1cc(N2CCOCC2)c(OCC)cc1NC(=O)c1cc(S(=O)(=O)N2CCOCC2)ccc1C | -4 | -3 | · | 4 | -1 | 5
Cc1ccc(C)c2c1[nH]c1ccc([N+](=O)[O-])cc12 | 17 | -3 | 82* | 0 | 1 | 1
C[C@H](NC(=O)c1[nH]cnc1C(=O)Nc1ccccc1)C(=O)OC(C)(C)C | -20 | -5 | 48 | -4 | 2 | 6
CNC(=O)C(=O)Nc1nc(C23CC4CC(CC(C4)C2)C3)cs1 | -121 | 0 | 52 | -33 | 5 | -62
Cc1nn(CC(O)CN2c3ccccc3Sc3ccccc32)c(C)c1Br (centres undefined) | -12 | -1 | 77* | 6 | -2 | 7
O=C(/C=C/c1ccccc1)/C=C/c1ccccc1 | -7 | 6 | 98* | -5 | 10 | -10
COc1cc(NC(=O)c2c(F)c(F)c(OC)c(F)c2F)ccc1NC(=O)c1cccs1 | -8 | -4 | · | -6 | 2 | 1
CCOC(=O)CCc1c(C)nc(SCCCn2c(=O)[nH]c3ccccc32)c(C#N)c1C | -2 | -3 | 83* | 7 | 0 | -10
CCOc1ccc(S(=O)(=O)N(CC(=O)Nc2cc(C)on2)Cc2ccccc2Cl)cc1 | 7 | -2 | 73* | -3 | -1 | -11
CC(NC(=O)CN1CCOCC1)c1ccc(F)cc1 (centres undefined) | 7 | -4 | · | -4 | 1 | 3
O=S(=O)(Nc1nc2ccccc2nc1N1CCc2ccccc2C1)c1ccc(Br)cc1 | · | · | 18 | -64 | · | ·
Cc1ccc(-n2nnnc2SCC(=O)Nc2sc(C)c(C)c2C#N)cc1C | -2 | 3 | 83* | 0 | -2 | -13
O=C(c1c[nH]c2ccccc12)C(Cl)c1ccccc1 (centres undefined) | 7 | -4 | · | 10 | 6 | 37
COc1ccc(NC(=O)CSc2ncccc2C(=O)OC(C)C)cc1OC | 0 | 1 | 71* | 42 | 3 | 22
